Source: ChEMBL document CHEMBL4513216, “Probing the Open Global Health Chemical Diversity Library for Multistage-Active Starting Points for Next-Generation Antimalarials” (ACS Infect Dis, 2020)

Experiment: Toxicity liver stage against HepG2, at 10uM
Assay type: cell-based
Design: test concentration 10 uM, cell line HepG2-A16-CD81EGFP
Settings: human, HepG2-A16-CD81EGFP cells; read-out: INHIBITION
In short: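 Uninfected HepG2-A16-CD81EGFP cells, 3 × 10^3 per well, 1536-well, plated on prespotted compound at 10 μM final, parasite-free screening media added to match infected plates; puromycin 10 μM positive, DMSO 0.5% negative; run in parallel with 48 h PbLuc assay at 37 °C, 5% CO2; viability by CellTiter-Glo luminescence, normalized to controls.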

Row | Structure (SMILES) | cytotoxicity at 10 µM [%]
1 | COc1ccc2nc(C[C@@H]3C[C@@H](C(C)C)[C@H](CN(C)C)C=C3C)[nH]c2n1 | 5.09
2 | CC(=O)N1CCC(=O)N(C2CCCC2)Cc2ccccc21 | -6.09
3 | CC1(C)OCC2(CO1)CN(C(=O)c1ccccc1Cl)C2 | -4.21
4 | O=S(=O)(c1ccccc1F)N1CCC(Oc2cccnn2)CC1 | 0.388
5 | Cc1ccncc1NC(=O)C1CSc2ncc(C)c(=O)n2C1 (stereo unspecified) | -6.53
6 | CCNC(=O)N1CCC2(CC1)CCn1c(C3CC3)cnc12 | 1.89
7 | Cn1cccc1C(=O)N1CC[C@H]2[C@@H]1CCC(=O)N2c1ccccc1 | -6.53
8 | c1cncc(OCC2CN(Cc3ccco3)Cc3nccn3C2)c1 (stereo unspecified) | -20.4
9 | Cn1cc(S(=O)(=O)N2CCN(S(=O)(=O)c3ccc(Br)s3)CC2)cn1 | 11.8
10 | CCn1nc(C)c2nc(C)nc(N(C)Cc3ccco3)c21 | 4.23
11 | CCOC(=O)Cn1ccc(NC(=O)Cc2ccccc2F)n1 | 3.33
12 | O=C(COCc1nc(-c2ccncc2)no1)N1CCCCCC1 | -8.83
13 | Cc1nc(NCc2nonc2C)cc(C(C)Cn2nc(C)c(C)c2C)n1 (stereo unspecified) | 7.03
14 | Cc1nn(C)cc1CN1CCCC(n2c(=O)oc3ccccc32)C1 (stereo unspecified) | 3.33
15 | Cc1cc(C)nc(C2CCCN2S(=O)(=O)N2CCOCC2)n1 (stereo unspecified) | 0.55
16 | CCn1cc(CN2CCN(CC(O)c3cc(C)ccc3C)CC2)c(C)n1 (stereo unspecified) | 3.41
17 | Cc1nccc(C2CN(Cc3cc[nH]n3)CCO2)n1 (stereo unspecified) | -6.92
18 | N#Cc1ccc(CN2CCCC3(Cc4ccccc4CNC3=O)C2)cc1 (stereo unspecified) | 11.8
19 | Cn1c(CO)cnc1SC(C(=O)NC1CC1)c1ccccc1 (stereo unspecified) | -56
20 | CN(C)c1cccc(C(=O)N2CCCc3cc(OC(F)(F)F)ccc32)c1 | -44.4
21 | CC1Oc2c(cccc2C(=O)N2CCN(CC(C)(C)O)CC2)NC1=O (stereo unspecified) | -8.9
22 | Cc1ccccc1-n1nccc1NC(=O)CCOC(C)C | 0
23 | CCOc1cncc(NCCc2nnc3ccccn23)n1 | 9.84

Row | Structure (SMILES) | cytotoxicity at 10 µM [%]
24 | NC(=O)CCN(CC(=O)NCc1ccccn1)c1ccc(F)cc1 | 7.98
25 | Cc1nnc2ccc(N3CCN(Cc4nccn4C)CC3)nn12 | 13.3
26 | Cc1cnc(C(=O)N2CCOCC2c2ccccc2)cn1 (stereo unspecified) | -8.31
27 | Cn1cnnc1C1CCN(C(=O)CCCOCc2ccccc2)CC1 | -7.06
28 | Cc1noc(Cl)c1CC(=O)NCC(C)(O)c1ccc(F)cc1F (stereo unspecified) | -0.837
29 | Cc1nc(C2CCCN(C(=O)c3sc(C)nc3C)C2)no1 (stereo unspecified) | -1.96
30 | Cc1[nH]c(=O)sc1S(=O)(=O)N1CCCC1C(=O)NC1CC1 (stereo unspecified) | 5.36
31 | Cc1nn(CCC#N)c(C)c1CCC(=O)N(C(C)C)C1CC1 | -2.72
32 | COCCCn1ccc(NC(=O)NCCCn2ccnc2)n1 | -3.04
33 | CN(Cc1cncs1)C1CCN(C(=O)OC(C)(C)C)CC1 | 5.94
34 | COCC(NC(=O)c1ccc(O)nc1)c1ccc(C)o1 (stereo unspecified) | 4.96
35 | CN(CCOCC1CC1)C(=O)Cn1cccc(C(F)(F)F)c1=O | -6.96
36 | CC(=O)OCC1CCCCN1C(=O)c1ccc(Cn2ccnc2)o1 (stereo unspecified) | -54.5
37 | Cc1ccc(CNC(=O)c2c[nH]nc2NC(=O)COCC2CC2)cc1 | 3.58
38 | CS(=O)(=O)c1nnc(NC(=O)CCc2cc(F)ccc2F)[nH]1 | -16.6
39 | CCC(C)(N)c1nc(=O)c(C)c(C)[nH]1 (stereo unspecified) | -1.82
40 | NS(=O)(=O)CC1CCCN(C(=O)CCCC2CCCC2)C1 (stereo unspecified) | 15.8
41 | CSCCC(NC(=O)c1ccc2ccccc2n1)C(=O)NC1CC1 (stereo unspecified) | -7.03
42 | Cc1ccc(CNCC2CCCn3ccnc32)s1 (stereo unspecified) | -15.1
43 | O=C(CN1CCCC(O)C1)NC(=O)NCc1cccs1 (stereo unspecified) | 0.795
44 | O=C(c1ccnnc1)N1C[C@H]2CCC[C@@]2(COCC2CCOCC2)C1 | -3.04
45 | Cc1cc(C(F)(F)F)nc(CNc2cc(C)nc3cc(C)nn23)n1 | 9.29
46 | Cc1cc(C(F)(F)F)nc(CCNc2nc(C)nc3sccc23)n1 | 9.46

Row | Structure (SMILES) | cytotoxicity at 10 µM [%]
47 | CC(=O)c1ccc(N2CCCC(CO)(CCc3ccccc3)C2)nc1 (stereo unspecified) | 1.2
48 | COc1ccc(-n2cccn2)c(CN2CCC3(CCCN(C)C3=O)C2)c1 (stereo unspecified) | 10.2
49 | COCCN(Cc1ccc(C)cc1)Cc1nccn1C | -63.3
50 | OC[C@@H]1CCCN1c1ccc(-c2nc(CCc3ccccc3)no2)cn1 | -0.134
51 | Cc1cc(NCCc2nc(C)c[nH]2)nc(-c2ccccc2O)n1 | 1.5
52 | Cc1nccc(N[C@H]2CN(C(=O)CN3CCOCC3)C[C@@H]2C(C)C)n1 | -7.92
53 | CCN(CC)CCCNc1nccc(-c2cn(C)nc2C)n1 | -2.92
54 | O=C(CCCn1cncn1)N1CCCC1c1nc(-c2ccccc2)no1 (stereo unspecified) | 0.997
55 | COc1cccn(CC(=O)N(C)CCSC)c1=O | 5.03
56 | COc1cccc2c1OCC(C(=O)NCCc1nnc(N)s1)C2 (stereo unspecified) | -33.4
57 | N[C@@H](Cc1c[nH]cn1)C(=O)N1CCC(Oc2ccc(Cl)cc2)CC1 | -2.13
58 | CN(C)CC(=O)NC1CC(C)(C)Cc2nc(C(C)(C)C)ncc21 (stereo unspecified) | -13.4
59 | O=C(CCN1CCCO1)N1CC[C@@H](CNC(=O)N2CCCC2)[C@H](O)C1 | 0.275
60 | CN(Cc1nc(Cc2cccc(C(F)(F)F)c2)no1)C1CCCCC1 | 1.99
61 | Cc1ccc(Cl)c(NC(=O)c2cccc(CN3CC[C@H](O)C3)c2)c1 | -11.9
62 | COc1ccc(CN2CC(=O)N(c3ccc(C)cc3)CC2C)cc1O (stereo unspecified) | 4.84
63 | OCC(O)CN(CCN1CCOCC1)Cc1ccco1 (stereo unspecified) | -4.7
64 | Cn1nccc1NC(=O)Cn1ccc(-c2ccc3c(c2)OCO3)n1 | -6.74
65 | Cc1ccc2nccc(C(=O)N3CCOC(CCN(C)C)C3)c2c1 (stereo unspecified) | 10.8
66 | CNc1ccnc(N2CCCC(C(=O)c3ccccn3)C2)n1 (stereo unspecified) | -12.1
67 | CCCS(=O)(=O)N1CCC2(CC1)CC(=O)N(CCCc1ccccc1)C2 | 8.35
68 | Cc1sc2nc(CCN)nc(N(C)CCCC3CCCO3)c2c1C (stereo unspecified) | -6.01
69 | O=C1NCC(c2ccc(F)cc2)Cc2[nH]c(CCN3CCCC3)nc21 (stereo unspecified) | -0.65

Row | Structure (SMILES) | cytotoxicity at 10 µM [%]
70 | CCc1ncc(C(=O)NCCN(C)S(C)(=O)=O)cn1 | 4.03
71 | COc1ccc(F)cc1C(=O)C1CCCN(Cc2ccc(C)s2)C1 (stereo unspecified) | -1.84
72 | CCN1CC(C(=O)NCCn2cccc2)CC1=O (stereo unspecified) | -4.72
73 | CC(C)c1nc(Cn2cncn2)n(-c2ccccn2)n1 | -1.03
74 | CN(Cc1nccn1C)C1CCCN(CCCc2ccccc2)C1 (stereo unspecified) | 1.17
75 | c1ccc(C(CC2CN(Cc3ncc[nH]3)CCO2)c2ccccc2)cc1 (stereo unspecified) | -0.73
76 | c1ccc2c(c1)CC(n1ccnc1-c1cc3n(n1)CCNC3)CO2 (stereo unspecified) | 4.58
77 | COc1cc(C)cc(C(C(=O)O)N(C)Cc2ccncc2C)c1OC (stereo unspecified) | 0.231
78 | CN1CCCN(C(=O)c2csc3nc(-c4ccc(Cl)cc4)cn23)CC1 | 2.14
79 | CCc1[nH]c2ccc(CNC(=O)Cc3c(C)nc(N)nc3C)cc2c1C | 2.02
80 | COc1cccc(OCC2CCCN(C(=O)c3cnc(C)nc3O)C2)c1 (stereo unspecified) | -15.8
81 | CCCc1n[nH]cc1C(=O)N1CCC(c2nccn2CCOC)CC1 | -15.3
82 | Cc1cc(CN2CCC(CNC(=O)c3nccc4ccccc34)C2)[nH]n1 (stereo unspecified) | 14.1
83 | CCCc1c(C(=O)NC2CCCC2)nnn1-c1ccc(OC)cc1 | 5.65
84 | CCc1noc(CN2CCN(C(=O)c3ccccc3F)CC2)n1 | -23.2
85 | Cc1nn(-c2ccccc2)cc1C(=O)N1CCCC1c1cnn(C)c1 (stereo unspecified) | -1.86
86 | Cc1nn(CC(C)C)c(N(C)C)c1CNCc1ccnn1C | -22.3
87 | Cc1cnn(CCNCc2csc(-c3ccc(C(N)=O)cc3)n2)c1 | -7.75
88 | O=C(Cc1noc2ccccc12)N1CCC(Nc2cccnn2)CC1 | -7.85
89 | Cc1nccn1C1CCCN(C(=O)c2cccc(-n3cccc3)c2)C1 (stereo unspecified) | -23
90 | COc1c(CNCc2ccc(CS(C)(=O)=O)cc2)c(C)nn1C | -4.47
91 | O=C(CSCc1ccncc1)NCc1csc(Br)c1 | -6.57
92 | Cc1cnn(CC2CCCN2C(=O)c2nccnc2N)c1 (stereo unspecified) | -27.6

Row | Structure (SMILES) | cytotoxicity at 10 µM [%]
93 | COc1ccccc1CC1CCCN(CCC(N)=O)C1 (stereo unspecified) | -5.06
94 | CN(Cc1ncc(-c2ccccc2)o1)C1CCCN(c2cccnn2)C1 (stereo unspecified) | -29.1
95 | Cc1ccc(-c2noc(CN3CCOC(Cn4cncn4)C3)n2)cc1 (stereo unspecified) | -4.15
96 | O=C(CN1CCC(c2cccc(F)c2)C1)NCc1ccco1 (stereo unspecified) | -7.88
97 | O=C(CN1CCCCC1Cn1cncn1)NCCc1ccc(F)cc1 (stereo unspecified) | -1.65
98 | OC(CN1CCC(c2ccn[nH]2)CC1)c1cccc(F)c1 (stereo unspecified) | -7.64
99 | CC(C)Cc1cc(C(=O)N2CCCC(n3cncn3)C2)[nH]n1 (stereo unspecified) | -3.9
100 | OC1(c2ccc(F)cc2)CCN(Cc2ccccc2N2CCCC2)CC1 | 20.5
101 | CNC(=O)CN1CCOCC2(CCCN(CCc3ccccc3)C2)C1 (stereo unspecified) | 0.0221
102 | c1cnc(N2CCO[C@H]3[C@H](OCCN4CCCC4)CC[C@@H]32)nc1 | -11.8
103 | C1CC(CN2CCc3c(nnn3CC3CC3)C2COCC2CC2)C1 (stereo unspecified) | 7.61
104 | Cc1cccc(COC[C@@H]2CC[C@H]3[C@H](CCN3Cc3ccco3)O2)n1 | -9.81
105 | CN1CC[C@]2(CN(CC3CCOCC3)C[C@H]2c2ccccc2)C1=O | -1.18
106 | COc1c(CNCc2cccc(Cn3ccnc3C)c2)c(C)nn1C | 23.8
107 | O=C(NCC1COCc2c(-c3cccnc3)nnn2C1)c1cccs1 (stereo unspecified) | 2.93
108 | COCCN1CCC2(CC1)CC(Nc1ccc(C)nn1)CO2 (stereo unspecified) | -0.818
109 | Fc1cnc(N2CCCC3(CCN(Cc4ccsc4)C3)C2)nc1 (stereo unspecified) | -2.83
110 | COc1ccc(-n2cc3nc(N)[nH]cc-3c2=O)cc1Cl | 17.7
111 | O=C(CN1C[C@@H]2CC[C@H]1CN(Cc1ccccn1)C2)Nc1ccccc1 | -5.92
